Reference: ChEMBL document CHEMBL1143463, “Potential antitumor agents: flavones and their derivatives from Linaria reflexa Desf” (Bioorg Med Chem Lett, 2005)
pIC50: −log10 of the molar value.

Tests used:
[1] = system: COR-L23; test: In vitro inhibitory concentration against human carcinoma COR-L23 cells in the presence of vinblastine sulfate salt; type: functional, cell-based
How it was run: (§1)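 Cell lines grown in RPMI 1640 with 10% FBS, 1% L-glutamine and 1% penicillin/streptomycin at 37 °C in 5% CO2. Seeded at 2–5 × 10^4 cells/well and left 24 h, then exposed 48 h to serial dilutions at final 0.25–50 (DMSO vehicle), six replicates. Cells fixed with cold TCA, stained with SRB, and read at 564 nm. IC50 taken from % inhibition curves, three experiments, mean ± SD.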

[2] = system: ACHN; test: In vitro inhibitory concentration against renal adenocarcinoma cell line (ACHN) in the presence of taxol; type: functional, cell-based; conditions: Homo sapiens; how it was run: as §1
[3] = system: MRC5; test: In vitro inhibitory concentration against human fetal lung MRC-5 cell line in the presence of vinblastine sulfate salt; type: functional, cell-based
How it was run: (§2)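 Cultured in DMEM with 10% FBS, 1% L-glutamine and 1% penicillin/streptomycin at 37 °C in 5% CO2. After 24 h attachment at 2–5 × 10^4 cells/well, cells were treated 48 h with serial dilutions at final 0.25–50 in DMSO-containing medium, six replicates. Survival measured by SRB staining of TCA-fixed cells at 564 nm against untreated control. IC50 from dose–response curves; three experiments, mean ± SD.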

[4] = In vitro inhibitory concentration against human amelanotic melanoma cell line (C32) in the presence of vinblastine sulfate salt; type: functional; how it was run: as §1
[5] = system: HepG2; test: In vitro inhibitory concentration against human hepatocellular carcinoma HepG-2 cells in the presence of vinblastine sulfate salt; type: functional, cell-based; how it was run: as §2
[6] = system: Caco-2; test: In vitro inhibitory concentration against human colorectal adenocarcinoma Caco-2 cells in the presence of vinblastine sulfate salt; type: functional, cell-based; how it was run: as §2

Row | Compound | pIC50 [1] | pIC50 [2] | pIC50 [3] | pIC50 [4] | pIC50 [5] | pIC50 [6]
1 | COc1ccc(-c2cc(=O)c3c(O)c(OC)c(O[C@@H]4OC(CO[C@@H]5OC(C)[C@H](O)[C@H](OC(C)=O)C5O)[C@@H](O)[C@H](O)C4O)cc3o2)cc1 (some centres undefined) | 4.98 | 4.77 | < 4.12 | 4.67 | 4.96 | 4.85
2 | C[C@]12O[C@H]1[C@@H](O)[C@]1(O)C=CO[C@@H](O[C@@H]3O[C@H](CO)[C@@H](O)[C@H](O)[C@H]3O)[C@@H]12 [ANTIRRHINOSIDE] | < 3.86 | < 3.86 | < 3.86 | < 3.86 | < 3.86 | < 3.86
3 | COc1ccc(-c2cc(=O)c3c(O)c(OC)c(O)cc3o2)cc1 [PECTOLINARIGENIN] | – | – | < 3.80 | 5.15 | – | –
4 | COc1ccc(-c2cc(=O)c3c(O)c(OC)c(O[C@@H]4OC(CO[C@@H]5OC(C)[C@H](OC(C)=O)[C@H](O)C5O)[C@@H](O)C(O)[C@@H]4O)cc3o2)cc1 (some centres undefined) | 5.29 | 4.95 | < 4.12 | 4.90 | 4.63 | 5.10
5 | COc1ccc(-c2cc(=O)c3c(O)c(OC)c(O[C@@H]4O[C@H](CO[C@@H]5O[C@@H](C)[C@H](O)[C@@H](O)[C@H]5O)[C@@H](O)[C@H](O)[C@H]4O)cc3o2)cc1 [PECTOLINARIN] | – | – | < 4.10 | 5.14 | 4.85 | –
6 | COc1ccc(-c2cc(=O)c3c(O)c(OC)c(O[C@@H]4OC(CO[C@@H]5OC(C)[C@H](O)[C@H](O)C5OC(C)=O)[C@@H](O)[C@H](O)C4O)cc3o2)cc1 (some centres undefined) [ISOLINARIIN A] | 5.18 | 4.86 | < 4.12 | 4.93 | 4.79 | 5.07
